Experimental data published in ChEMBL document CHEMBL4130504, “Discovery of new indomethacin-based analogs with potentially selective cyclooxygenase-2 inhibition and observed diminishing to PGE2 activities” (Eur J Med Chem, 2017).

Assays:
Cyclooxygenase = target: T1, Cyclooxygenase (Rattus norvegicus, UniProt P35355+Q63921); assay: Inhibition of rat kidney microsomal COX assessed as PGE2 level using arachidonic acid as substrate preincubated for 5 to 15 mins followed by substrate addition measured after 40 mins by radio immunoassay
T1 sequence (P35355 whole entry): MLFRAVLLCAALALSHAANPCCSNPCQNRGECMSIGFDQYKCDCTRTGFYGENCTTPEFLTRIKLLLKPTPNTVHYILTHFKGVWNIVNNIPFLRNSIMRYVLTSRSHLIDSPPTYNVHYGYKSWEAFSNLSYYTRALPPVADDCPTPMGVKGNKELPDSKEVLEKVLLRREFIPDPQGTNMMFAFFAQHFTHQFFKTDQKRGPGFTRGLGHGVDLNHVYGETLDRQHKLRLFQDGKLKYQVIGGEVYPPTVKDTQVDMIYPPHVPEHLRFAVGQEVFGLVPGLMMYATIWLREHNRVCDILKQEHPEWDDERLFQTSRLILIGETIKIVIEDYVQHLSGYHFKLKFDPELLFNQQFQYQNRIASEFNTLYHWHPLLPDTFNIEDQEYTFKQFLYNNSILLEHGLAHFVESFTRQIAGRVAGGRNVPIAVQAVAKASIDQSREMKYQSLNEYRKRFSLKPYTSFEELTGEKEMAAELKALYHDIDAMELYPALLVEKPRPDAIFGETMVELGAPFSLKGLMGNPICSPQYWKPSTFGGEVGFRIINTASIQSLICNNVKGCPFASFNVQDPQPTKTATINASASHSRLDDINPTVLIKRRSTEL
T1 sequence (Q63921 whole entry): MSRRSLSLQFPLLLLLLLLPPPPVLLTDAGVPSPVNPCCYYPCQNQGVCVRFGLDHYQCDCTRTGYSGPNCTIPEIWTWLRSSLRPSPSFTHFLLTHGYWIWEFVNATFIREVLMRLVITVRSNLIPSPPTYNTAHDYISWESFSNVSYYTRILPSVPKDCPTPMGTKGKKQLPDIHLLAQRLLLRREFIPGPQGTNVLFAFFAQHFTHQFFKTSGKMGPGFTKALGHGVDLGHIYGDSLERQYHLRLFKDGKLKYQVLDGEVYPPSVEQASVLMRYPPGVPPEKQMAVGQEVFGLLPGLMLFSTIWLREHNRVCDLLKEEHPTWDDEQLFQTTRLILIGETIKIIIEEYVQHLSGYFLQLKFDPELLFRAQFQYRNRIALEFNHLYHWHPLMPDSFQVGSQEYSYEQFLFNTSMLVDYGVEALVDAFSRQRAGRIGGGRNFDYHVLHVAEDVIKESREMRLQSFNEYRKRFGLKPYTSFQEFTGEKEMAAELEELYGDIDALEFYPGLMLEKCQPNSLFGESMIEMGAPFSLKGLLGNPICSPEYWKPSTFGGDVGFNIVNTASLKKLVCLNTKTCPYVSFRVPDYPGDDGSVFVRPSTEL

Rattus norvegicus [1] = assay: Ulcerogenicity in albino rat assessed as at 30 umol/kg, po administered daily for 3 successive days in two equal doses at 0 and 12 hrs measured at 6 hrs post last dose by magnifying lens based assay relative to control; type: toxicity, organism-based; conditions: in vivo
Summary of the method: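 Male albino rats, 100-120 g, fasted 12 h, six per group. Compound given orally at 30 µmol/kg/day as two equal doses at 0 and 12 h for three days. Controls got 1% gum acacia. Killed 6 h after last dose. Stomach opened along the greater curvature, washed with cold saline and examined under a magnifying lens for hyperemia, hemorrhage, erosion or ulcer. % ulceration = ulcer-bearing animals ×100/group total.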

Rattus norvegicus [2] = assay: Antiinflammatory activity in albino rat assessed as protection against carrageenan-induced paw edema at 10 umol/kg, sc pretreated for 1 hr followed by carrageenan challenge measured after 4 hrs by plethysmometer (reference value: 0%); type: functional
Summary of the method: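 Male albino rats, 120-150 g, six per group. Compound in DMSO given subcutaneously at 10 µmol/kg 1 h before subplantar injection of 2% carrageenan in 0.9% saline. Controls got DMSO alone. Paw volume read by plethysmometer right after carrageenan and 4 h later. % protection = (Vc−Vd)×100/Vc from the 0–4 h increase. Mean ± SEM, Student's t-test.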

Rattus norvegicus [3] = assay: In vivo inhibition of rat COX-2 assessed as decrease in plasma PGE2 level by EIA relative to control; type: functional
Summary of the method: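 Plasma from heparinized rat blood, spun at 12,000 g for 2 min, then frozen until use. PGE2 measured by competitive enzyme immunoassay with a monoclonal anti-PGE2 antibody at room temperature, read at 405 nm. Expressed as % inhibition ± SEM.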

[4] = Inhibition of dog kidney microsomal COX assessed as PGE2 level using arachidonic acid as substrate preincubated for 5 to 15 mins followed by substrate addition measured after 40 mins by radio immunoassay; set-up: species or system Canis lupus familiaris
Summary of the method: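 Dog kidney microsomes: tissue homogenized and sonicated in phosphate buffer pH 7.1 with EDTA/PMSF, 100,000g pellet collected. Arachidonic acid added, 40 min at room temperature. Stopped with 1 N HCl, neutralized, PGE2 by radioimmunoassay. COX activity = PGE2 with arachidonic acid minus ethanol vehicle. IC50 from three separate experiments, mean ± SEM.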

Rattus norvegicus [5] = assay: Antiinflammatory activity in sc dosed Sprague-Dawley rat assessed as inhibition of cotton pellet-induced granuloma after 7 days; type: functional
Summary of the method: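 Adult male Sprague-Dawley rats, 120-140 g, six per group, acclimated one week. Cotton pellets (35 ± 1 mg) soaked with 0.01 mmol compound in chloroform, dried, then loaded with penicillin G/dihydrostreptomycin. Two pellets implanted subcutaneously, one per axilla, under mild anesthesia. Pellets with granuloma removed at day 7, dried 48 h at 60 °C and weighed. ED50 from dose-response at 4, 7, 10 and 15 µmol.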

| Structure (SMILES) | IC50 (Cyclooxygenase) [nM] | IC50 [4] [nM] | Activity (Rattus norvegicus [1]) [%] | Activity (Rattus norvegicus [2]) [%] | inhibition (INH) (Rattus norvegicus [3]) [%] | ED50 (Rattus norvegicus [5]) [µmol] |
| --- | --- | --- | --- | --- | --- | --- |
| COc1ccc2c(c1)c1c(n2Cc2ccc(Cl)cc2)CC(C)(C)CC1=O | 132 | 77 | 11.2 | 80.36 | 81.16 | 17.27 |
| Cc1ccc(-c2cc(C(F)(F)F)nn2-c2ccc(S(N)(=O)=O)cc2)cc1 [CELECOXIB] | – | 112 | 2.11 | 96.73 | 77.25 | 86.11 |
| COc1ccc2c(c1)c1c(n2C(=O)c2ccc(Cl)cc2)CC(C)(C)CC1=O | 141 | 80 | 13.18 | 79.66 | 80.24 | 28.27 |
| COc1ccc2c(c1)c1c(n2S(=O)(=O)c2ccc(Cl)cc2)CC(C)(C)CC1=O | 128 | 61 | 20.12 | 80.67 | 82.16 | 26.88 |
| COc1ccc2c(c1)c(CC(=O)O)c(C)n2C(=O)c1ccc(Cl)cc1 [INDOMETHACIN] | – | – | – | – | 98.29 | 9.568 |

More lines, in order of falling IC50 [4], values ahead:

| IC50 (Cyclooxygenase) [nM] | IC50 [4] [nM] | Structure (SMILES) | Activity (Rattus norvegicus [1]) [%] | Activity (Rattus norvegicus [2]) [%] | inhibition (INH) (Rattus norvegicus [3]) [%] | ED50 (Rattus norvegicus [5]) [µmol] |
| --- | --- | --- | --- | --- | --- | --- |
| 116 | 56 | CS(=O)(=O)c1ccc2c(c1)c1c(n2C(=O)c2ccc(Cl)cc2)CCCC1 | 12.45 | 80.97 | 83.19 | 25.67 |
| 104 | 53 | CS(=O)(=O)c1ccc2c(c1)c1c(n2S(=O)(=O)c2ccc(Cl)cc2)CCCC1=O | 11.29 | 81.88 | 84.11 | 22.33 |
| 93 | 45 | CS(=O)(=O)c1ccc2c(c1)c1c(n2Cc2ccc(Cl)cc2)CCCC1=O | 5.4 | 83.1 | 86.39 | 19.2 |
| 79 | 40 | CS(=O)(=O)c1ccc2c(c1)c1c(n2S(=O)(=O)c2ccc(Cl)cc2)CCCC1 | 2.9 | 85.32 | 88.2 | 18.67 |
| 56 | 39 | CS(=O)(=O)c1ccc2c(c1)c1c(n2Cc2ccc(Cl)cc2)CCCC1 | 4.48 | 87.55 | 89.43 | 14.56 |
| 48 | 34 | CS(=O)(=O)c1ccc2c(c1)c1c(n2C(=O)c2ccc(Cl)cc2)CCCC1=O | 3.28 | 88.06 | 91.29 | 12.38 |
